Assays:
Salmonella typhimurium = test: Antimicrobial activity against Salmonella Typhimurium CCM 5445 after 18 hrs by microdilution method; assay type: functional
Summary of the method: (§1)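 NCCLS M7-A4 broth microdilution. Two-fold series from 400 to 0.78 made in sterile distilled water. Overnight bacteria in double-strength Mueller-Hinton broth, adjusted to 10⁸ cfu/mL (McFarland 0.5). Incubated 37 °C, 18 h. MIC taken as the first well without turbidity. Medium-only and water-plus-medium controls.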

Escherichia coli = test: Antimicrobial activity against Escherichia coli ATCC 8739 after 18 hrs by microdilution method; assay type: functional
Summary of the method: (§2)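 Broth microdilution per NCCLS M7-A4. Stocks kept on nutrient agar at 4 °C. Overnight cultures in double-strength Mueller-Hinton broth, adjusted to 10⁸ cfu/mL against McFarland 0.5. Compounds serially diluted in sterile distilled water (400 down to 0.78). Incubated at 37 °C for 18 h. MIC taken as the first well without turbidity. Wells without organism and water/medium growth controls included.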

[1] = tested on: Staphylococcus epidermidis; test: Antimicrobial activity against Staphylococcus epidermidis ATCC 12228 after 18 hrs by microdilution method; assay type: functional; summary of the method: as §2
Klebsiella pneumoniae = test: Antimicrobial activity against Klebsiella pneumoniae CCM 2318 after 18 hrs by microdilution method; assay type: functional; summary of the method: as §1
Staphylococcus aureus = test: Antimicrobial activity against Staphylococcus aureus 6538/P after 18 hrs by microdilution method; assay type: functional; summary of the method: as §2
Micrococcus luteus = test: Antimicrobial activity against Micrococcus luteus ATCC 9341 after 18 hrs by microdilution method; assay type: functional; summary of the method: as §1
Proteus vulgaris = test: Antimicrobial activity against Proteus vulgaris ATCC 6897 after 18 hrs by microdilution method; assay type: functional; summary of the method: as §1
Bacillus cereus = test: Antimicrobial activity against Bacillus cereus CCM 99 after 18 hrs by microdilution method; assay type: functional; summary of the method: as §1
Candida albicans = test: Antifungal activity against Candida albicans ATCC 10231 after 18 hrs by microdilution method; assay type: functional
Summary of the method: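 Yeast broth microdilution per NCCLS M27-A. Stock kept on potato dextrose agar at 4 °C. Suspension in double-strength yeast glucose broth, adjusted to 10⁸ cfu/mL by McFarland 0.5. Water-based twofold series (400 down to 0.78) used. Incubated at 37 °C for 18 h. MIC is the lowest concentration with no visible turbidity.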

Pichia kudriavzevii = test: Antifungal activity against Candida krusei ATCC 6258 after 18 hrs by microdilution method; assay type: functional
Summary of the method: as §1, with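 “M27-A” for “M7-A4”, “microdilution for yeast.” for “microdilution.”, “Inoculum” for “Overnight bacteria”, “yeast glucose” for “Mueller-Hinton”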

[2] = Acute toxicity in po dosed Swiss albino mouse after 24 hrs; assay type: organism-based; settings: in vivo
Summary of the method: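 Mice dosed orally, 5 male and 5 female per group; limit test at 2000 mg/kg, plus classical LD50 test; toxic responses and deaths recorded over 24 h; LD50 derived from lethality.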

[3] = Salmonella enterica, CCM 5445, 18 h

| Compound | MIC (Salmonella typhimurium; Salmonella enterica subsp. enterica serovar Typhimurium) | MIC (Escherichia coli) | MIC [1] | MIC (Klebsiella pneumoniae) | MIC (Staphylococcus aureus) | MIC (Micrococcus luteus) | MIC (Proteus vulgaris) | MIC (Bacillus cereus) | MIC (Salmonella typhimurium; [3]) | MIC (Escherichia coli; ATCC 8739, 18 h) | MIC ([1]; ATCC 12228, 18 h) | MIC (Klebsiella pneumoniae; CCM 2318, 18 h) | MIC (Candida albicans; ATCC 10231, 18 h) | MIC (Micrococcus luteus; ATCC 9341, 18 h) | MIC (Proteus vulgaris; ATCC 6897, 18 h) | MIC (Bacillus cereus; CCM 99, 18 h) | MIC (Pichia kudriavzevii; ATCC 6258, 18 h) | LD50 at 24 h [2] | MIC (Candida albicans) | MIC (Pichia kudriavzevii) |
| --- | --- | --- | --- | --- | --- | --- | --- | --- | --- | --- | --- | --- | --- | --- | --- | --- | --- | --- | --- | --- |
| GENTAMICIN | 6.25 µg/mL | 3.12 µg/mL | 1.56 µg/mL | 25 µg/mL | 3.12 µg/mL | 1.56 µg/mL | 0.78 µg/mL | 6.25 µg/mL | – | – | – | – | – | – | – | – | – | – | – | – |
| Clc1ccc(C[N+]2=CN3CCCCC3C2)cc1.[Br-] (centres undefined) | – | – | – | – | 1.56 µg/mL | – | – | – | 0.78 µg/mL | 3.12 µg/mL | 0.78 µg/mL | 12.5 µg/mL | 0.78 µg/mL | 0.78 µg/mL | 6.25 µg/mL | 3.12 µg/mL | 0.78 µg/mL | > 2000 mg/kg | – | – |
| Cc1c(C)c(C)c(C[N+]2=CN3CCCCC3C2)c(C)c1C.[Br-] (centres undefined) | – | – | – | – | 25 µg/mL | – | – | – | 12.5 µg/mL | 12.5 µg/mL | 3.12 µg/mL | 50 µg/mL | 50 µg/mL | 12.5 µg/mL | 6.25 µg/mL | 12.5 µg/mL | 3.12 µg/mL | 1110 mg/kg | – | – |
| Cc1cc(C)c(CN2C=[N+](Cc3c(C)cc(C)cc3C)C3CCCCC32)c(C)c1.[Cl-] (centres undefined) | – | – | – | – | 100 µg/mL | – | – | – | – | 1600 µg/mL | 1600 µg/mL | – | 1600 µg/mL | – | – | – | – | – | – | – |
| Cc1cc(C)c(C[N+]2=CN3CCCCC3C2)c(C)c1.[Br-] (centres undefined) | – | – | – | – | 50 µg/mL | – | – | – | 100 µg/mL | 200 µg/mL | 25 µg/mL | 200 µg/mL | 50 µg/mL | 6.25 µg/mL | 50 µg/mL | 200 µg/mL | 12.5 µg/mL | 758 mg/kg | – | – |
| Cc1ccc(C[N+]2=CN3CCCCC3C2)cc1.[Br-] (centres undefined) | – | – | – | – | 3.12 µg/mL | – | – | – | 50 µg/mL | 0.78 µg/mL | 1.56 µg/mL | 0.78 µg/mL | 3.12 µg/mL | 6.25 µg/mL | 6.25 µg/mL | < 0.78 µg/mL | 0.78 µg/mL | > 2000 mg/kg | – | – |
| FC(F)(F)c1ccc(C[N+]2=CN3CCCCC3C2)cc1.[Br-] (centres undefined) | – | – | – | – | 1.56 µg/mL | – | – | – | 0.78 µg/mL | 0.78 µg/mL | 0.78 µg/mL | 12.5 µg/mL | 0.78 µg/mL | 0.78 µg/mL | 6.25 µg/mL | 3.12 µg/mL | 0.78 µg/mL | 824 mg/kg | – | – |
| N#Cc1ccc(C[N+]2=CN3CCCCC3C2)cc1.[Br-] (centres undefined) | – | – | – | – | 1.56 µg/mL | – | – | – | 0.78 µg/mL | 0.78 µg/mL | 1.56 µg/mL | 12.5 µg/mL | 0.78 µg/mL | 0.78 µg/mL | 6.25 µg/mL | 3.12 µg/mL | 0.78 µg/mL | > 2000 mg/kg | – | – |
| Cc1cc(C)c(C[n+]2cn(C)c3ccccc32)c(C)c1.[Cl-] | – | – | – | – | 1600 µg/mL | – | – | – | – | 1600 µg/mL | 1600 µg/mL | – | 1600 µg/mL | – | – | – | – | – | – | – |
| Clc1ccc(C[N+]2=CN3CCCCC3C2)c(Cl)c1.[Br-] (centres undefined) | – | – | – | – | 0.78 µg/mL | – | – | – | 0.78 µg/mL | 3.12 µg/mL | 0.78 µg/mL | 12.5 µg/mL | 0.78 µg/mL | 0.78 µg/mL | 1.56 µg/mL | 3.12 µg/mL | 0.78 µg/mL | 1890 mg/kg | – | – |
| Cc1cc(C)c(C)c(C[N+]2=CN3CCCCC3C2)c1C.[Br-] (centres undefined) | – | – | – | – | 50 µg/mL | – | – | – | 50 µg/mL | 50 µg/mL | 6.25 µg/mL | 200 µg/mL | 50 µg/mL | 12.5 µg/mL | 6.25 µg/mL | 100 µg/mL | 6.25 µg/mL | 1950 mg/kg | – | – |
| CC(C)(C)c1ccc(C[N+]2=CN3CCCCC3C2)cc1.[Br-] (centres undefined) | – | – | – | – | 100 µg/mL | – | – | – | 100 µg/mL | 200 µg/mL | 100 µg/mL | 200 µg/mL | 25 µg/mL | 12.5 µg/mL | 50 µg/mL | 200 µg/mL | 50 µg/mL | 838 mg/kg | – | – |
| Fc1c(F)c(F)c(C[N+]2=CN3CCCCC3C2)c(F)c1F.[Br-] (centres undefined) | – | – | – | – | 3.12 µg/mL | – | – | – | 25 µg/mL | 25 µg/mL | 0.78 µg/mL | 12.5 µg/mL | 12.5 µg/mL | 0.78 µg/mL | 12.5 µg/mL | 6.25 µg/mL | 3.12 µg/mL | 978 mg/kg | – | – |
| C1=[N+](Cc2ccccc2)CC2CCCCN12.[Br-] (centres undefined) | – | – | – | – | 100 µg/mL | – | – | – | > 400 µg/mL | > 400 µg/mL | 50 µg/mL | > 400 µg/mL | > 400 µg/mL | 3.12 µg/mL | > 400 µg/mL | > 400 µg/mL | > 400 µg/mL | 907 mg/kg | – | – |
| NYSTATIN | – | – | – | – | – | – | – | – | – | – | – | – | – | – | – | – | – | – | 6.25 µg/mL | 3.12 µg/mL |

Reference: ChEMBL document CHEMBL1795313, “Synthesis and antimicrobial activities of hexahydroimidazo[1,5-a]pyridinium bromides with varying benzyl substituents” (Eur J Med Chem, 2011)
